The text below walks through data of ChEMBL document CHEMBL1126599, “Specific sequestering agents for the actinides. 21. Synthesis and initial biological testing of octadentate mixed catecholate-hydroxypyridinonate ligands” (J Med Chem, 1993).

Data set [1] concerns Mus musculus. The experiment in a line: Percent of injected 238-Plutonium(IV) in mice soft tissue at 24 hr (orally administered). Type of data set: ADME, organism-based. Particulars: in vivo, po. The essentials:
(§1)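 Mice were fasted 18 h and given plutonium(IV)-238 citrate iv. At 3 min, ligand at 30 μmol kg-1 in 0.14 M NaCl was given by gastric intubation, with a little food at 4 h. Urine (0–4 h, 4–24 h) and feces were collected per five-mouse group in a metabolic cage. Mice were killed at 24 h. Tissue and GI Pu was expressed as % injected dose, normalized to 100% recovery. Kidneys and excreta were pooled per group. Fasted controls were included.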

Data set [2] relates to Mus musculus. As to the kind of experiment: Percent of injected 238-Plutonium(IV) in mice whole body at 24 hr (orally administered). Format: ADME, organism-based. The following applies: in vivo, po. The essentials: as §1
Data set [3] has as its system Mus musculus. The experiment in a line: Percent of injected 238-Plutonium(IV) in mice skeleton at 24 hr (orally administered). Type of data set: ADME, organism-based. Particulars: in vivo, po. In a few lines: as §1
The nature of data set [4]: Removal of 238-Plutonium(IV) in urine after 0-4 h. Format: ADME, tissue-based. In a few lines:
(§2)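 Mice received plutonium(IV)-238 citrate iv. At 1 h, normally fed mice got ligand at 30 μmol kg-1 in 0.14 M NaCl by ip injection, then water only. Each five-mouse group was housed in one metabolic cage to collect urine and feces. Mice were killed at 24 h. Pu was expressed as % of injected dose, normalized to 100% recovery. Kidneys and excreta were pooled per group. Saline-injected controls were killed at 24 h.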

Data set [5] can be described thus: Removal of 238-Plutonium(IV) in gastrointestinal (GI) contents at 24 h. Format: ADME. In a few lines: as §2
The species named for data set [6] is Mus musculus. The experiment in a line: Percent of injected 238-Plutonium(IV) in mice soft tissue at 24 h. Format: ADME, organism-based. The following applies: in vivo. In a few lines:
as §2

Data set [7] is described as follows: Removal of 238-Plutonium(IV) in urine at 0-4 hr (orally administered). Type of data set: ADME, tissue-based. Particulars: po. The essentials:
as §1

A short description of data set [8]: Removal of 238-Plutonium(IV) in feces at 24 hr (orally administered). Particulars: po. Format: ADME. The essentials:
as §1

The nature of data set [9]: Removal of 238-Plutonium(IV) in gastrointestinal (GI) contents at 24 hr (orally administered). Type of data set: ADME. The following applies: po. In a few lines: as §1
Data set [10] is described as follows: Removal of 238-Plutonium(IV) in feces at 24 h. Format: ADME. In a few lines:
as §2

A short description of data set [11]: Removal of 238-Plutonium(IV) in urine after 4-24 h. Type of data set: ADME, tissue-based. In a few lines:
as §2

Data set [12] is filed under the species Mus musculus. As to the kind of experiment: Percent of injected 238-Plutonium(IV) in mice whole body at 24 h. Format: ADME, organism-based. Particulars: in vivo. The essentials:
as §2

Data set [13] in a line: Removal of 238-Plutonium(IV) in urine at 4-24 hr (orally administered). Format: ADME, tissue-based. The following applies: po. The essentials:
as §1

Data set [14] relates to Mus musculus. As to the kind of experiment: Percent of injected 238-Plutonium(IV) in mice liver at 24 hr (orally administered). The following applies: in vivo, po. Type of data set: ADME, organism-based. The essentials:
as §1

The species named for data set [15] is Mus musculus. As to the kind of experiment: Percent of injected 238-Plutonium(IV) in mice kidneys at 24 h. Type of data set: ADME, organism-based, Kidney. The following applies: in vivo. In a few lines:
as §2

Data set [16] is filed under the species Mus musculus. The experiment in a line: Percent of injected 238-Plutonium(IV) in mice liver at 24 h. Type of data set: ADME, organism-based. The following applies: in vivo. In a few lines: as §2
Data set [17] is filed under the species Mus musculus. The experiment in a line: Percent of injected 238-Plutonium(IV) in mice skeleton at 24 h. Type of data set: ADME, organism-based. Particulars: in vivo. In a few lines: as §2
The test system of data set [18] is Mus musculus. The experiment in a line: Percent of injected 238-Plutonium(IV) in mice kidneys at 24 hr (orally administered). Type of data set: ADME, organism-based, Kidney. The following applies: in vivo, po. The essentials:
as §1

Data set [19] is described as follows: Removal of 238-Plutonium(IV) in urine after 0-4 hr (orally administered). Format: ADME, tissue-based. The following applies: po. The essentials: as §1
Data set [20] in a line: Removal of 238-Plutonium(IV) in urine after 4-24 hr (orally administered). The following applies: po. Type of data set: ADME, tissue-based. In a few lines:
as §1

The subject of data set [21] is Mus musculus. The experiment in a line: Percent of injected 238-Plutonium(IV) in mice kidney at 24 hr (orally administered). Particulars: in vivo, po. Format: ADME, organism-based. In a few lines: as §1
The nature of data set [22]: Removal of 238-Plutonium(IV) in urine after 0-24 hr (orally administered). Format: ADME, tissue-based. Particulars: po; in the assay text read “4-24 hr” for “0-24 hr”. The essentials: as §1
A short description of data set [23]: Removal of 238-Plutonium(IV) in urine 4-24 hr (orally administered). Format: ADME. The following applies: po. In a few lines: as §1
Data set [24] in a line: Removal of 238-Plutonium(IV) in urine 0-4 h (orally administered). Type of data set: ADME. Particulars: po. The essentials:
as §1

A short description of data set [25]: Removal of 238-Plutonium(IV) in urine after 0-24 h. Format: ADME, tissue-based. The essentials:
as §2

As to `O=C(O)c1ccc(C(=O)NCCCN(CCCCN(CCCNC(=O)c2ccc(C(=O)O)c(O)c2O)C(=O)c2ccc(C(=O)O)c(O)c2O)C(=O)c2ccc(C(=O)O)c(O)c2O)c(O)c1O`, the ID with Mus musculus [1] came to 3.9%; in the data set on Mus musculus [2] it was 56%; in the data set with Mus musculus [3] it was 32%; in data set [4], 44%; in [5], 12%; in the data set listed under Mus musculus [6], 4.8%. Also, the ID in data set [7] was 30%; in data set [8], 3.3%; in data set [9], 1%; in data set [10], 4.8%; in [11], 4.6%; in the data set filed under Mus musculus [12], 29%. Moreover, the ID worked out at 9.5% in data set [13]; 19% in the data set on Mus musculus [14]; 2.6% in the data set filed under Mus musculus [15]; 11% in the data set filed under Mus musculus [16]; 11% in the data set listed under Mus musculus [17]; 1.5% with Mus musculus [18].

For the compound `O=C(NCCCN(CCCCN(CCCNC(=O)c1cc(S(=O)(=O)O)cc(O)c1O)C(=O)c1cc(S(=O)(=O)O)cc(O)c1O)C(=O)c1cc(S(=O)(=O)O)cc(O)c1O)c1cc(S(=O)(=O)O)cc(O)c1O`, the ID in data set [4] came to 58%; in data set [5] it was 2.9%; in the data set filed under Mus musculus [6], 2.8%; in data set [10], 0.4%; in data set [11], 4%; in the data set listed under Mus musculus [12], 35%. The figures for the ID in the data set listed under Mus musculus [15], in the data set filed under Mus musculus [16] and in the data set filed under Mus musculus [17] were 0.9%, 25% and 6.7%, respectively.

`O=C(NCCCN(CCCCN(CCCNC(=O)c1cccc(=O)n1O)C(=O)c1cccc(=O)n1O)C(=O)c1cccc(=O)n1O)c1cccc(=O)n1O`: the ID with Mus musculus [1] came out at 1.3%; in the data set with Mus musculus [2] it was 24%; in [19], 23%; in the data set with Mus musculus [3], 12%; in data set [4], 23%; in data set [5], 36%. In addition, the ID in the data set filed under Mus musculus [6] turned out to be 1.6%; in data set [8], 50%; in data set [9], 1.4%; in data set [10] it was 21%; in data set [11] it was 2%; in the data set filed under Mus musculus [12], 18%. Besides, the ID with Mus musculus [14] came out at 11%; in the data set filed under Mus musculus [15] it was 0.2%; in the data set filed under Mus musculus [16], 8.9%; in [20] it was 2.7%; in the data set listed under Mus musculus [17] it was 7.5%; with Mus musculus [21], 0.1%.

For `O=C(NCCCN(CCCCN(CCCNC(=O)c1cccc(O)c1O)C(=O)c1cccc(=O)n1O)C(=O)c1cccc(O)c1O)c1cccc(O)c1O`, the ID in the data set on Mus musculus [1] is reported as 4.5%; in the data set with Mus musculus [2], 82%; in data set [19] it was 8.3%; in the data set on Mus musculus [3] it was 30%; in data set [4], 9.1%; in data set [5], 12%. Also, the ID is reported as 4% in the data set filed under Mus musculus [6]; 4.5% in data set [8]; 1.8% in data set [9]; 43% in data set [10]; 3.1% in [11]; 33% in the data set listed under Mus musculus [12]. In addition, the ID in [22] worked out at 2.3%; in the data set with Mus musculus [14], 43%; in the data set listed under Mus musculus [15], 3.1%; in the data set filed under Mus musculus [16], 12%; in the data set listed under Mus musculus [17], 13%; in the data set on Mus musculus [18], 3%.

Take `O=C(NCCCN(CCCCN(CCCNC(=O)c1cccc(O)c1O)C(=O)c1cccc(=O)n1O)C(=O)c1cccc(=O)n1O)c1cccc(O)c1O`: the ID turned out to be 4.7% in the data set on Mus musculus [1]; 68% with Mus musculus [2]; 26% with Mus musculus [3]; 7.9% in data set [4]; 20% in data set [5]; 2.4% in the data set listed under Mus musculus [6]. Also, the ID in data set [8] is reported as 13%; in [23], 4%; in [24], 12%; in data set [9] it was 1.9%; in data set [10], 31%; in data set [11] it was 4.1%. The ID in the data set filed under Mus musculus [12] came out at 37%; with Mus musculus [14], 35%; in the data set filed under Mus musculus [15], 2%; in the data set listed under Mus musculus [16], 21%; in the data set listed under Mus musculus [17] it was 12%; in the data set with Mus musculus [18], 3.3%.

On to `O=C(NCCCN(CCCCN(CCCNC(=O)c1cccc(O)c1O)C(=O)c1cccc(O)c1O)C(=O)c1cccc(O)c1O)c1cccc(O)c1O`, for which the ID in data set [5] is listed as 8.6%; in the data set filed under Mus musculus [6], 5.1%; in data set [25], 9.4%; in data set [10], 28%; in the data set listed under Mus musculus [12], 53%; in the data set listed under Mus musculus [15], 4.3%. The values for the ID in the data set listed under Mus musculus [16] and in the data set listed under Mus musculus [17] were 26% and 18%, respectively.
